Source: ChEMBL document CHEMBL1152323, “Polyoxygenated methyl cyclohexanoids from a terrestrial ampelomyces fungus” (J Nat Prod, 2009)
≈ marks a conversion by molar mass, not a printed value. Calls of active or inactive are those of the source. The calls are words filed in the database; no cut-off is given here.

Legend:
Prunus dulcis = assay: Inhibition of almond beta glucosidase at 10 uM
Penicillium decumbens = assay: Inhibition of Penicillium decumbens alpha-rhamnosidase at 10 mM
[1] = Inhibition of Saccharomyces cerevisiae alpha glucosidase
How it was run: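 Baker's yeast α-glucosidase (0.2 U/mL solution) in 0.2 M phosphate buffer pH 6.8 was preincubated with compound at 37 °C for 30 min. 2.5 mM p-nitrophenyl α-D-glucopyranoside solution was then added and the mixture incubated 5 min at 37 °C. The reaction was stopped with 0.1 M Na₂CO₃ and A405 read before and after reaction. Percent inhibition was taken against a buffer-only control, with acarbose as positive control, giving IC50 in mM ± SD.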

Proteus vulgaris = assay: Antimicrobial activity against Proteus vulgaris by almar blue assay; assay type: functional
How it was run: (§1)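 Microplate Alamar Blue broth assay: bacteria at 2 × 10⁵ cfu/mL in MHB with 8% Alamar Blue; serial 2-fold compound dilutions in DMSO added (2 µL to 78 µL culture); ceftazidime reference; incubated at 32 °C until growth controls turned pink; fluorescence ex 530/em 590 nm; % inhibition, triplicate averaged; MIC50 and MIC90 interpolated from concentration–inhibition curves.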

Pseudomonas aeruginosa = assay: Antimicrobial activity against Pseudomonas aeruginosa by almar blue assay; assay type: functional
How it was run: as §1

Escherichia coli = assay: Antimicrobial activity against Escherichia coli by almar blue assay; assay type: functional
How it was run: as §1

Staphylococcus aureus = assay: Antimicrobial activity against Staphylococcus aureus by almar blue assay; assay type: functional
How it was run: as §1

| SMILES | Activity (Prunus dulcis) | Activity (Penicillium decumbens) | IC50 [1] [mM] | MIC50 (Proteus vulgaris) [µM] | MIC90 (Proteus vulgaris) [µM] | MIC50 (Pseudomonas aeruginosa) [µM] | MIC90 (Pseudomonas aeruginosa) [µM] | MIC50 (Escherichia coli) [µM] | MIC90 (Escherichia coli) [µM] | MIC50 (Staphylococcus aureus) [µM] | MIC90 (Staphylococcus aureus) [µM] |
| --- | --- | --- | --- | --- | --- | --- | --- | --- | --- | --- | --- |
| C[C@H]1C[C@H](O)[C@@H]2O[C@@H]2[C@H]1O (relative stereo) [AMPELOMIN B] | inactive | inactive | > 10 |  |  |  |  |  |  |  |  |
| C[C@H]1C[C@H](O)[C@H](O)C[C@H]1O (relative stereo) [AMPELOMIN D] | inactive | inactive | > 10 |  |  |  |  |  |  |  |  |
| C[C@H]1C[C@H](O)[C@H](O)C[C@@H]1O (relative stereo) [AMPELOMIN E] | inactive | inactive | 5.93 |  |  |  |  |  |  |  |  |
| Cc1cccc(O)c1C(=O)O[C@H]1[C@H](O)[C@@H](O)[C@@H](C)C[C@@H]1O (relative stereo) [AMPELOMIN G] | inactive | inactive | 1.74 |  |  |  |  |  |  |  |  |
| C[C@H]1C[C@@H](O)C=CC1=O [AMPELOMIN A] | inactive | inactive | 3.59 | 51.6 (≈ 6.51 µg/mL) | 202 (≈ 25.5 µg/mL) | 63.5 (≈ 8.01 µg/mL) | 1020 (≈ 128 µg/mL) | 89.9 (≈ 11.3 µg/mL) | 265 (≈ 33.4 µg/mL) | 54.9 (≈ 6.93 µg/mL) | 234 (≈ 29.5 µg/mL) |
| CC(C)(O/N=C(\C(=O)N[C@@H]1C(=O)N2C(C(=O)[O-])=C(C[n+]3ccccc3)CS[C@H]12)c1csc(N)n1)C(=O)O [CEFTAZIDIME] |  |  |  | 0.18 (≈ 0.0984 µg/mL) | 0.21 (≈ 0.115 µg/mL) | 0.73 (≈ 0.399 µg/mL) | 3.94 (≈ 2.15 µg/mL) | 0.37 (≈ 0.202 µg/mL) | 0.46 (≈ 0.251 µg/mL) | 3.11 (≈ 1.7 µg/mL) | 14.7 (≈ 8.01 µg/mL) |

Further lines, with some results ahead:

| Activity (Prunus dulcis) | Activity (Penicillium decumbens) | IC50 [1] [mM] | SMILES | MIC50 (Proteus vulgaris) [µM] | MIC90 (Proteus vulgaris) [µM] | MIC50 (Pseudomonas aeruginosa) [µM] | MIC90 (Pseudomonas aeruginosa) [µM] | MIC50 (Escherichia coli) [µM] | MIC90 (Escherichia coli) [µM] | MIC50 (Staphylococcus aureus) [µM] | MIC90 (Staphylococcus aureus) [µM] |
| --- | --- | --- | --- | --- | --- | --- | --- | --- | --- | --- | --- |
| inactive | inactive | 6.12 | C[C@H]1C[C@H](O)[C@@H](O)C[C@H]1O (relative stereo) [AMPELOMIN C] |  |  |  |  |  |  |  |  |
| inactive | inactive | > 10 | C[C@H]1C[C@@H](O)[C@@H](O)C[C@@H]1O (relative stereo) [AMPELOMIN F] |  |  |  |  |  |  |  |  |
|  |  | 0.03 | C[C@H]1O[C@H](O[C@H]2[C@H](O)[C@@H](O)[C@@H](O[C@H]3[C@H](O)[C@@H](O)C(O)O[C@@H]3CO)O[C@@H]2CO)[C@H](O)[C@@H](O)[C@@H]1N[C@H]1C=C(CO)[C@@H](O)[C@H](O)[C@H]1O (stereo partly drawn) [ACARBOSE] |  |  |  |  |  |  |  |  |
